Measured values from ChEMBL document CHEMBL3286353, “Optimization of small-molecule inhibitors of influenza virus polymerase: from thiophene-3-carboxamide to polyamido scaffolds” (J Med Chem, 2014).
Converted amounts (≈) assume the structure as drawn. The source made the active and inactive calls. The rule behind the calls is not given here.

Columns and labels:
[1] = Inhibition of Influenza A virus GST-tagged PB1 (1 to 25) expressed in Escherichia coli binding to Influenza A virus 6His-tagged PA (239 to 716) expressed in Escherichia coli BL21(DE3) by ELISA
Procedure, shortened: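 Plates coated with 400 ng purified E. coli-expressed 6His-PA(239-716) for 3 h at 37 °C, then blocked with 2% BSA/PBS for 1 h at 37 °C. GST-PB1(1-25) (200 ng; GST alone as control) was added with compound at 10, 50, 100 or 200 μM and incubated overnight at room temperature. Detection used HRP anti-GST mAb (1:3000) and TMB at 450 nm, with DMSO set as 100%. IC50 is mean ± SD, ≥3 experiments in duplicate.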

[2] = Cytotoxicity against human HEK293T cells after 24 hrs by MTT assay; assay type: cell-based, HEK-293T
Procedure, shortened: (§1)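 MTT assay. HEK 293T or MDCK cells (2×10^4 per well) were cultured at 37 °C in DMEM with serially diluted compounds (250 to 1.9 μM), for 24 h (293T) or 48 h (MDCK). MTT (5 mg/ml stock) was then added for 4 h, cells were lysed and incubated 3 h more, and absorbance was read at 620 nm. CC50 is the concentration cutting viability 50%, mean ± SD of ≥3 independent experiments in duplicate.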

[3] = Cytotoxicity against MDCK cells after 48 hrs by MTT assay; assay type: cell-based, Canis lupus familiaris; conditions: dog; procedure, shortened: as §1
Human betaherpesvirus 5 = test: Inhibition of HCMV UL54 expressed in baculovirus interaction with UL44 expressed in baculovirus after 1 hr by ELISA
Procedure, shortened: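 Plates coated with […] purified baculovirus-expressed HCMV UL54, then blocked with 2% BSA/PBS for 1 h. Purified UL44 ([…]) carrying a C-terminal EEF tag was added with compound or DMSO (1% final) for 1 h at 37 °C. Detection used MAb YL1/2 (1 h, 37 °C), then HRP anti-rat antibody and TMB, read at 450 nm. Compounds were tested up to 200 μM.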

[4] = Inhibition of Influenza A virus RdRP infected in human HEK293T cells after 24 hrs by dual luciferase reporter gene assay; assay type: cell-based; conditions: HEK-293T
Procedure, shortened: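 HEK 293T cells (10^5 per well) were transfected 24 h after seeding with PB1, PB2, PA and NP plasmids (100 ng each), a pol I firefly luciferase reporter (50 ng) and pRL-SV40 Renilla (50 ng), with compound or DMSO. Medium was replaced with compound-containing DMEM at 4 h. Dual luciferase was read at 24 h post-transfection, with DMSO set as 100%. EC50 is mean ± SD, ≥3 experiments in duplicate.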

Influenza A virus [5] = test: Inhibition of Influenza A virus A/PR/8/34 infected in MDCK cells after 48 hrs by plaque reduction assay; assay type: functional, organism-based; conditions: A/PR/8/34, MDCK
Procedure, shortened: (§2)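 Confluent MDCK monolayers in 12-well plates were infected with about 40 PFU/well in DMEM with 1 µg/ml TPCK-trypsin and 0.14% BSA, with compound or DMSO, for 1 h at 37 °C. Overlay was serum-free medium with trypsin, BSA, 1.2% Avicel and compound. After 48 h, cells were fixed with 4% formaldehyde, stained with 0.1% toluidine blue and plaques counted, with DMSO set as 100%. EC50 is mean ± SD, ≥3 experiments in duplicate.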

[6] = Inhibition of Influenza A virus (A/Solomon Islands/3/2006(H1N1)) infected in MDCK cells after 48 hrs by plaque reduction assay; assay type: functional, cell-based; procedure, shortened: as §2
Influenza A virus [7] = test: Inhibition of Influenza A virus A/Padova/30/11(H1N1) infected in MDCK cells after 48 hrs by plaque reduction assay; assay type: functional, organism-based; procedure, shortened: as §2
[8] = Inhibition of Influenza A virus (A/Parma/24/2009(H1N1)) infected in MDCK cells after 48 hrs by plaque reduction assay; assay type: functional, cell-based; procedure, shortened: as §2
Influenza A virus [9] = test: Inhibition of Influenza A virus A/[…]/67/05(H3N2) infected in MDCK cells after 48 hrs by plaque reduction assay; assay type: functional, organism-based; procedure, shortened: as §2
Influenza B virus [10] = test: Inhibition of Influenza B virus (B/Lee/40) infected in MDCK cells after 48 hrs by plaque reduction assay; assay type: functional, organism-based; conditions: B/Lee/1940, MDCK; procedure, shortened: as §2
Influenza B virus [11] = test: Inhibition of Influenza B virus (B/Malaysia/2506/2004) infected in MDCK cells after 48 hrs by plaque reduction assay; assay type: functional, cell-based; conditions: B/Malaysia/2506/2004, MDCK; procedure, shortened: as §2
[12] = Solubility of the compound in D2O at 25 degC after 24 hrs by NMR analysis; assay type: physicochemical
[13] = Permeability of the compound by PAMPA; assay type: physicochemical
[14] = Metabolic stability in human liver microsomes assessed as compound remaining after 30 mins by HPLC-MS/MS analysis; assay type: ADME; conditions: read-out: Stability
Liver microsome = test: Metabolic stability in human liver microsomes after 30 mins by HPLC-MS/MS analysis; assay type: ADME; conditions: 0.5 h

Compound	IC50 [1] [µM]	CC50 at 24 h [2] [µM]	CC50 at 48 h [3] [µM]	inhibition activity call (active/not active) (Human betaherpesvirus 5)	EC50 [4] [µM]	EC50 (Influenza A virus [5]) [µM]	EC50 [6] [µM]	EC50 (Influenza A virus [7]) [µM]	EC50 [8] [µM]	EC50 (Influenza A virus [9]) [µM]	EC50 (Influenza B virus [10]) [µM]	EC50 (Influenza B virus [11]) [µM]	solubility at 24 h [12] [µg/mL]	permeability [13]	remaining at 0.5 h [14] [%]	Stability (Liver microsome)	inhibition (Human betaherpesvirus 5)	IC50 [4] [µM]
NC(=O)c1c(NC(=O)c2cccnc2)sc2c1CCCC2	> 200	> 250	45.2															
CCC(C)NC(=O)c1ccccc1NC(=O)c1cccc(S(=O)(=O)Nc2ccccc2)c1 (stereo unspecified)	9.2	> 250	> 250	inactive	17.2	30.5	22.5	37.6	43	23.5	25.5	26.3	1 (≈ 2.21 µM)	permeable	50			
NC(=O)c1c(NC(=O)c2cnn3c(C(F)(F)F)cc(-c4ccccc4)nc23)sc2c1CCC2	44.8	> 250	> 250		27.5	57												
Cn1c(=O)cc2c3c(c(N4CCCCC4)ccc31)C(=O)c1ccccc1-2				Active														
O=C(Nc1cnn(C23CC4CC(CC(C4)C2)C3)c1)c1cnn2c1NC(c1ccccc1)CC2C(F)(F)F (stereo unspecified)	> 200	30.1	20.2															
Cc1ccc(-c2cc(C(F)(F)F)n3ncc(C(=O)Nc4sc5c(c4C(N)=O)CCCC5)c3n2)cc1	43	> 250	> 250		63	101												
COc1ccc(-c2cc(C(F)(F)F)n3ncc(C(=O)Nc4sc5c(c4C(N)=O)CCCC5)c3n2)cc1	135	40.4	51.3															
NC(=O)c1c(NC(=O)c2cnn3c(C(F)F)cc(-c4ccccc4)nc23)sc2c1CCCC2	91.2	> 250	> 250		94.2	66												
NC(=O)c1c(NC(=O)c2nc3nc(-c4ccccc4)cc(C(F)(F)F)n3n2)sc2c1CCCC2	7.5	> 250	> 250	inactive	9.2	23.7	23.3	20.6	22.9	20	33.5	25.9	2.4 (≈ 4.93 µM)	permeable		Stable		
NC(=O)c1c(NC(=O)c2cnn3c(C(F)F)cc(-c4ccccc4)nc23)sc2c1CCC2		> 250	> 250		29.5	75.5	> 100	> 100	95.5	> 100	> 100	> 100			37		inactive	31.4
CCC(C)NC(=O)c1ccccc1NC(=O)c1cccc(S(=O)(=O)Nc2cc(C)ccc2C)c1 (stereo unspecified)	84	> 250	> 250	inactive	25.7	35.2	16.5	16.7	22.1	10.8	15.5	19.8						
O=C(Nc1ccccc1Cl)c1ccc2c(c1)C1C3CCC(C3)C1C(c1ccccc1)N2 (stereo unspecified)	> 200	> 250	> 250		> 100	> 100												
O=C(Nc1ccc2c(c1)CCC2)c1cnn2c(C(F)(F)F)cc(-c3cccs3)nc12	35.1	12.4	18.3															
NC(=O)c1c(NC(=O)c2cnn3c(C(F)(F)F)cc(-c4ccccc4)nc23)sc2c1CCCC2	120	> 250	> 250		70.5	> 100												
NC(=O)c1ncn([C@@H]2O[C@H](CO)[C@@H](O)[C@H]2O)n1 [RIBAVIRIN]		> 250	> 250		24.9	15.6												
CCC(C)NC(=O)c1ccccc1NC(=O)c1ccc(C)c(S(=O)(=O)Nc2cc(C)ccc2C)c1 (stereo unspecified)	30.5	> 250	> 250	inactive	45.9	18.7	17.5	22.6	25	15.9	21.8	29.6						
CCC(C)NC(=O)c1ccccc1NC(=O)c1cccc(S(=O)(=O)Nc2ccc(O)cc2)c1 (stereo unspecified)	> 200	> 250	> 250		82.6	> 100												
COC(=O)C1=C(N)N(c2cccc(Cl)c2C)C2=C(C(=O)CCC2)C1c1ccc2c(c1)OCO2 (stereo unspecified)	30.4				18.5													
CCC(C)NC(=O)c1ccccc1NC(=O)c1ccc(C)c(S(=O)(=O)Nc2cccc(NC(=O)c3ccccc3)c2)c1 (stereo unspecified)	> 200	> 250	> 250		> 100	> 100												
Cc1ccc(C)c(NS(=O)(=O)c2cc(C(=O)Nc3ccccc3C(=O)Nc3ccccc3)ccc2C)c1	91.9	> 250	70.3		> 100	24.7												
